Assay results of several laboratories.
Each line is one published result; the experiments were not run side by side.

With COc1ccc(Sc2ccc(C)cc2)c(OC)c1OC the IC50 was > 40000 nM (tubulin polymerisation, inhibitor, absorbance; pH 6.6).
For COc1ccc(Cn2cc(C[C@@]3(O)C[C@@H]4c5cc(OCc6cc(C)cc(C)c6)c(OCc6cc(C)cc(C)c6)cc5CCN4[C@@H](C)C3)nn2)cc1, the IC50 was 1280 nM (ASPC1; cell growth or viability, MTT).
With CC(C)C[C@H](NC(=O)[C@H](Cc1ccccc1)NC(=O)c1cnccn1)B(O)O the IC50 was 4.9 nM (HCC1569; cell growth or viability, ATP luminescence).
C[C@@H](Oc1cc(-c2cnn(C3CCNCC3)c2)cnc1N)c1c(Cl)ccc(F)c1Cl gave an inhibition of 58.8% (KARPAS-299; cell growth or viability, MTT; 0.04 µg/mL, 72 h).
For COc1ccc(S(=O)(=O)c2ccc(OC)c(OC)c2OC)cc1, the IC50 was > 40000 nM (tubulin polymerisation, inhibitor, absorbance; pH 6.6).
For Cc1cc(C)cc(COc2cc3c(cc2OCc2cc(C)cc(C)c2)C2CC(O)(Cc4cn(CCCCCCOc5ccc6c(c5)C(=O)N(C5CCC(=O)NC5=O)C6=O)nn4)CC(C)N2CC3)c1 (stereo not shown), the IC50 was 890 nM (ASPC1; cell growth or viability, MTT).
With COc1cc(Nc2nccc(-c3cnn4nc(OC)ccc34)n2)cc(C(F)(F)F)c1 the IC50 was 980 nM (ASPC1; cell growth or viability, ATP luminescence).
With C#CC[C@]1(O)C[C@@H]2c3cc(OCc4cc(C)cc(C)c4)c(OCc4cc(C)cc(C)c4)cc3CCN2[C@@H](C)C1 the IC50 was 791 nM (ASPC1; cell growth or viability, MTT).
For COc1ccc(S(=O)(=O)c2ccc(C)cc2)c(OC)c1OC, the IC50 was > 40000 nM (tubulin polymerisation, inhibitor, absorbance; pH 6.6).
Cc1cc(Nc2ncc(Cl)c(Nc3ccccc3S(=O)(=O)C(C)C)n2)c(OC(C)C)cc1C1CCNCC1 has an inhibition of 22.4% (KARPAS-299; cell growth or viability, MTT; 0.02058 µg/mL, 72 h).
